Values after ≈ are worked out from the molar mass of the structure shown. Active and inactive are the calls of the source. The rule behind the calls is not given here.
Assays:
Saccharomyces cerevisiae [1] = experiment: Antifungal activity against Saccharomyces cerevisiae AY-10c expressing ScKRE6 gene by microdilution method; format: functional
Saccharomyces cerevisiae [2] = experiment: Antifungal activity against Saccharomyces cerevisiae CY-4a expressing ScKRE6-CaKRE6 gene by microdilution method; format: functional
Candida albicans [3] = experiment: Antifungal activity against Candida albicans ATCC 90028 assessed as inhibition of hyphal elongation at 0.25 ug/ml in HFM-7 medium using crystal violet stain by light microscopy; format: functional, organism-based
Candida albicans [4] = experiment: Inhibition of beta-1.6-glucan synthesis in Candida albicans ATCC 90028 assessed as [14C] glucose incorporation at 0.063 ug/ml after 3 hrs; format: functional, organism-based
Summary of the method: (§1)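 Exponential cells suspended in RPMI 1640 (A595 about 0.6) with drug and [14C]glucose, 3 h at 30°C with occasional shaking. Cells extracted with 3% NaOH at 80°C for 1 h; mannan precipitated with Fehling's reagent. Insoluble fraction digested overnight with Zymolyase to separate β-1,6-glucan. Percent change in incorporated radioactivity against control.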

Candida albicans [5] = experiment: Antifungal activity against Candida albicans ATCC 24433 in YNB media by microdilution method; format: functional
Summary of the method: (§2)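 Broth microdilution per NCCLS at 30°C, inoculum 1 × 10³ to 3 × 10⁴ cells/ml. Medium was MEM, SDB, YNB, Spider or Lee's, all without Alamar Blue. End point MIC-2: 50% drop in OD600 against drug-free control. RPMI run used MOPS-buffered RPMI with Alamar Blue read at 570 nm. Duplicates.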

Candida albicans [6] = experiment: Antifungal activity against Candida albicans ATCC 90028 assessed as inhibition of hyphal elongation at 0.25 ug/ml in Lee's medium using crystal violet stain by light microscopy; format: functional, organism-based
[7] = Cmax in Slc::ddY mouse at 10 mg/kg, po tid administered 1 hr post infection for 1 day; format: ADME, organism-based; design: dose 10 mg/kg, route oral; conditions: in vivo
Candida albicans [8] = experiment: Antifungal activity against Candida albicans ATCC 24433 in Lee's media by microdilution method; format: functional; summary of the method: as §2
Pichia kudriavzevii [9] = experiment: Antifungal activity against Candida krusei ATCC 44507 by microdilution method; format: functional
Summary of the method: (§3)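 Broth microdilution per NCCLS M27-A2 in MOPS-buffered RPMI with Alamar Blue, incubated at 30°C. Starting inoculum 1 × 10³ to 3 × 10⁴ cells/ml. End point MIC-2: 50% reduction in A570 against drug-free control. Duplicate runs, repeated on another day if they disagreed.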

Candida albicans [10] = experiment: Antifungal activity against Candida albicans ATCC 90028 infected in reconstituted human vaginal epithelium tissue assessed as inhibition of fungal cell invasion in to the tissue at 0.25 ug/ml using […] and methylene blue stain by light microscopy; format: functional, organism-based
Summary of the method: (§4)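 RHVE (A431 keratinocytes) infected with 2 × 10⁶ ATCC 90028 cells that had been pretreated with drug. Drug also added to the maintenance medium. After 24 h at 37°C, 5% CO2, tissue fixed in formaldehyde; semithin sections stained with […]/methylene blue and examined by light microscopy.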

Candida albicans [11] = experiment: Antifungal activity against Candida albicans ATCC 24433 in RPMI media by microdilution method; format: functional; summary of the method: as §3
Candida albicans [12] = experiment: Antifungal activity against Candida albicans ATCC 90028 infected in reconstituted human vaginal epithelium tissue assessed as inhibition of fungal cell invasion in to the tissue at 1 ug/ml using […] and methylene blue stain by light microscopy; format: functional, organism-based; summary of the method: as §4
Nakaseomyces glabratus [13] = experiment: Antifungal activity against Candida glabrata ATCC 48435 infected in Slc::ddY mouse assessed as survival rate at 3.3 mg/kg, po tid administered 1 hr post infection for 1 day measured on day 14; format: functional
Summary of the method: (§5)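 Five-week-old female Slc:ddY mice, made neutropenic with cyclophosphamide 200 mg/kg ip 4 days before and 1 day after infection. SDA-grown cells in 0.1% Tween 80 saline were injected into the tail vein: C. albicans 2.6 × 10⁴ cells, C. glabrata 2.4 × 10⁸ cells. Oral dosing at 1, 4 and 7 h post-infection. Controls got 5% glucose with 1% lactic acid. 10 mice/group; mortality followed 14 or 30 days.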

Nakaseomyces glabratus [14] = experiment: Antifungal activity against Candida glabrata ATCC 48435 infected in Slc::ddY mouse assessed as survival rate at 10 mg/kg, po tid administered 1 hr post infection for 1 day measured on day 14; format: functional; summary of the method: as §5
Nakaseomyces glabratus [15] = experiment: Inhibition of beta-1.6-glucan synthesis in Candida glabrata ATCC 48435 assessed as [14C] glucose incorporation after 3 hrs; format: functional, organism-based; summary of the method: as §1
Candida albicans [16] = experiment: Antifungal activity against Candida albicans ATCC 24433 in SDB media by microdilution method; format: functional; summary of the method: as §2
Saccharomyces cerevisiae [17] = experiment: Antifungal activity against Saccharomyces cerevisiae CY-1a expressing ScKRE6 gene by microdilution method; format: functional
Candida albicans [18] = experiment: Antifungal activity against Candida albicans ATCC 90028 assessed as inhibition of hyphal elongation at 0.25 ug/ml in Spider medium using crystal violet stain by light microscopy; format: functional, organism-based
Candida albicans [19] = experiment: Antifungal activity against Candida albicans ATCC 24433 in Spider media by microdilution method; format: functional; summary of the method: as §2
Candida albicans [20] = experiment: Antifungal activity against Candida albicans ATCC 90028 assessed as degradation of mannan layer of the cell wall at >0.25 ug/ml after 6 hrs using fluorescein-conjugated concanavalin A stain by fluorescent microscopy; format: functional, organism-based
Summary of the method: (§6)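 Budding yeast at 1 × 10³ cells/ml exposed to drug in MOPS-buffered RPMI for 6 h with shaking (legend gives 30°C). Cells fixed in 3% glutaraldehyde/0.1 M phosphate for 2 h. For mannan: stained 30 min with 10 μg/ml fluorescein–concanavalin A, fluorescence microscopy. For TEM: 2% OsO4 postfix, Spurr's resin, uranyl acetate/lead citrate stained sections.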

Nakaseomyces glabratus [21] = experiment: Antifungal activity against Candida glabrata ATCC 48435 by microdilution method; format: functional; summary of the method: as §3
Candida albicans [22] = experiment: Antifungal activity against Candida albicans ATCC 24433 in MEM media by microdilution method; format: functional; summary of the method: as §2
Saccharomyces cerevisiae [23] = experiment: Antifungal activity against Saccharomyces cerevisiae CY-3a expressing ScKRE6-CaSKN2 gene by microdilution method; format: functional
Candida albicans [24] = experiment: Inhibition of beta-1.6-glucan synthesis in Candida albicans ATCC 90028 assessed as [14C] glucose incorporation after 3 hrs; format: functional, organism-based; summary of the method: as §1
Candida albicans [25] = experiment: Antifungal activity against Candida albicans ATCC 90028 by microdilution method; format: functional; summary of the method: as §3
Candida albicans [26] = experiment: Antifungal activity against Candida albicans ATCC 90028 assessed as degradation of mannan layer of the cell wall at 1 ug/ml after 6 hrs using fluorescein-conjugated concanavalin A stain by fluorescent microscopy; format: functional, organism-based; summary of the method: as §6
Candida albicans [27] = experiment: Antifungal activity against Candida albicans ATCC 90028 assessed as inhibition of adherence of fungal cell to human A549 cells; format: functional, organism-based
Summary of the method: (§7)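 Yeast pretreated with drug in MOPS-buffered RPMI at 30°C overnight without shaking. 100 or 200 cells in DPBS overlaid on confluent A549 monolayers (DMEM/10% FBS), 45 min at 37°C, 5% CO2. Washed, covered with SDA, colonies counted after 48 h at 30°C. Percent reduction of adherence; triplicate, mean ± SD.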

Candida albicans [28] = experiment: Antifungal activity against Candida albicans ATCC 90028 infected in Slc::ddY mouse assessed as survival rate at 10 mg/kg, po tid administered 1 hr post infection for 1 day measured on day 30; conditions: ATCC 90028, po
[29] = Half life in Slc::ddY mouse at 10 mg/kg, po tid administered 1 hr post infection for 1 day; format: ADME, organism-based; design: dose 10 mg/kg, route oral; conditions: in vivo
Saccharomyces cerevisiae [30] = experiment: Antifungal activity against Saccharomyces cerevisiae CY-5a expressing ScKRE6-CaSKN1 gene by microdilution method; format: functional
Nakaseomyces glabratus [31] = experiment: Antifungal activity against Candida glabrata ATCC 48435 assessed as inhibition of adherence of fungal cell to human A549 cells; format: functional, organism-based; summary of the method: as §7
Pichia kudriavzevii [32] = experiment: Inhibition of beta-1.6-glucan synthesis in Candida krusei ATCC 44507 assessed as [14C] glucose incorporation after 3 hrs; format: functional, organism-based; summary of the method: as §1
Pichia kudriavzevii [33] = experiment: Antifungal activity against Candida krusei ATCC 44507 assessed as inhibition of adherence of fungal cell to human A549 cells; format: functional, organism-based; summary of the method: as §7
Candida albicans [34] = experiment: Antifungal activity against Candida albicans ATCC 24433 by microdilution method; format: functional; summary of the method: as §3
Candida albicans [35] = experiment: Antifungal activity against Candida albicans ATCC 90028 assessed as absence of outer layer of the cell wall at 1 ug/ml after 6 hrs by TEM; format: functional, organism-based; summary of the method: as §6

Row | SMILES | MIC (Saccharomyces cerevisiae [1]) [µg/mL] | MIC (Saccharomyces cerevisiae [2]) [µg/mL] | MIC (Candida albicans [5]) [µg/mL] | MIC (Candida albicans [8]) [µg/mL] | MIC (Pichia kudriavzevii [9]) [µg/mL] | MIC (Candida albicans [11]) [µg/mL] | MIC (Candida albicans [16]) [µg/mL] | MIC (Saccharomyces cerevisiae [17]) [µg/mL] | MIC (Candida albicans [19]) [µg/mL] | MIC (Nakaseomyces glabratus [21]) [µg/mL] | MIC (Candida albicans [22]) [µg/mL] | MIC (Saccharomyces cerevisiae [23]) [µg/mL] | MIC (Candida albicans [25]) [µg/mL] | MIC (Saccharomyces cerevisiae [30]) [µg/mL] | MIC (Candida albicans [34]) [µg/mL] | also measured
1 | Cc1c(-c2ccccc2)c(N2CC[C@H](N(C)C)C2)n2c(nc3ncccc32)c1C#N | 0.25 (≈ 0.631 µM) | 0.25 (≈ 0.631 µM) | 16 (≈ 40.4 µM) | 0.125 (≈ 0.315 µM) | 0.5 (≈ 1.26 µM) | > 16 | 4 (≈ 10.1 µM) | 0.5 (≈ 1.26 µM) | 0.125 (≈ 0.315 µM) | 0.125 (≈ 0.315 µM) | > 16 | 0.25 (≈ 0.631 µM) | > 32 | 0.25 (≈ 0.631 µM) | > 32 | Activity (Candida albicans [3]): Active; inhibition (Candida albicans [4]): Active; Activity (Candida albicans [6]): Active; Cmax [7]: 710 ng/mL; Activity (Candida albicans [10]): Active; Activity (Candida albicans [12]): Active; survival at 3.3 mg/kg (Nakaseomyces glabratus [13]): 90%; survival at 10 mg/kg (Nakaseomyces glabratus [14]): 100%; inhibition (Nakaseomyces glabratus [15]): Active; Activity (Candida albicans [18]): Active; Activity (Candida albicans [20]): Active; inhibition (Candida albicans [24]): Active; Activity (Candida albicans [26]): Active; Activity (Candida albicans [27]): Active; survival at 10 mg/kg (Candida albicans [28]): 50%; half-life [29]: 4.4 h; Activity (Nakaseomyces glabratus [31]): Active; inhibition (Pichia kudriavzevii [32]): Active; Activity (Pichia kudriavzevii [33]): Active
2 | Cc1c(-c2ccccc2)c(N2CC[C@H](N(C)C)C2)n2c(nc3ccccc32)c1C#N | 0.125 (≈ 0.316 µM) | 0.125 (≈ 0.316 µM) | 16 (≈ 40.5 µM) | 0.125 (≈ 0.316 µM) | 0.25 (≈ 0.632 µM) | > 16 | 2 (≈ 5.06 µM) | 0.125 (≈ 0.316 µM) | 0.063 (≈ 0.159 µM) | 0.016 (≈ 0.0405 µM) | > 16 | 0.125 (≈ 0.316 µM) | > 32 | 0.25 (≈ 0.632 µM) | > 32 | Activity (Candida albicans [35]): Active
3 | CCc1c(C)c(C#N)c2nc3ccccc3n2c1NCCN(CC)CC | 8 (≈ 22.9 µM) | 16 (≈ 45.8 µM) | – | – | 16 (≈ 45.8 µM) | – | – | 8 (≈ 22.9 µM) | – | 1 (≈ 2.86 µM) | – | 8 (≈ 22.9 µM) | 16 (≈ 45.8 µM) | 16 (≈ 45.8 µM) | 8 (≈ 22.9 µM) | –
